Experimental data taken from PubChem BioAssay AID2430 (Vanderbilt High Throughput Screening Facility, 2010).
Active and inactive are the calls of the source. How the calls were made is not given here.

target: Muscarinic acetylcholine receptor M2 (Homo sapiens) (UniProt P08172); assay: M2 receptor positive allosteric modulation off-target check, dose response, selectivity assay for M1 muscarinic PAM project, cell-based, CHO-K1 M2/Gqi5, Fluo-4 calcium, ACh EC20 (AID 2430); details: CHO-K1 M2/Gqi5 calcium Fluo-4, ACh EC20 PAM mode; series mostly up to 30 µM
Summary of the method: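 Assay system: human M2/Gqi5-transfected CHO-K1 cells. Buffer or medium: HEPES- and probenecid-supplemented HBSS, pH 7.4. Probe or stimulus: acetylcholine at roughly EC20 (submaximal) concentration. Dosing: test compound with 0.3% DMSO final. Incubation: Fluo-4 loading at 37 °C, 1.5 min pretreatment, 50 s ACh. Measured by: calcium flux measured with Fluo-4 fluorescent dye.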

Muscarinic acetylcholine receptor M2 (Homo sapiens), sequence (P08172 whole entry, looked up): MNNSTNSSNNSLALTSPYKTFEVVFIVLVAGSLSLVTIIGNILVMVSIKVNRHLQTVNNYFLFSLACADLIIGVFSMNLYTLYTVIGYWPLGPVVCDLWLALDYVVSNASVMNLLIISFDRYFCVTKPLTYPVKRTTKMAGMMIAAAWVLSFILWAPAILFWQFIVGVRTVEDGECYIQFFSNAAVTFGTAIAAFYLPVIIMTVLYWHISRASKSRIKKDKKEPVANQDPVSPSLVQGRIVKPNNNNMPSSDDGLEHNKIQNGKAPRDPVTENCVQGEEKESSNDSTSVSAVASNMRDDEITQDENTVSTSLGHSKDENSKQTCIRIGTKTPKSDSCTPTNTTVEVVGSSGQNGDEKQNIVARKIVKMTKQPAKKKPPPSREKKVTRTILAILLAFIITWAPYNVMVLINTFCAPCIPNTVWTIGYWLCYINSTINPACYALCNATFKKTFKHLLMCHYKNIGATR

outcome, inactive:
O=C1C(=O)N(Cc2ccc(Oc3ccccc3)cc2)c2ccc(OC(F)(F)F)cc21
Cc1cc(NC(=O)CS(=O)(=O)c2cn(Cc3cc(Br)ccc3F)c3ccccc23)no1
Cn1cc(-c2cc(F)c(CN3C(=O)C(=O)c4ccccc43)c(F)c2)cn1
Cn1cc(-c2ccc(CN3C(=O)C(=O)c4ccccc43)c(F)c2)cn1
